Source: ChEMBL document CHEMBL1123650, “In vivo characterization of hydroxamic acid inhibitors of 5-lipoxygenase” (J Med Chem, 1987)
The source made the active and inactive calls. No cut-off for these calls is given here.

Columns and labels:
[1] = system: Rattus norvegicus; experiment: Inhibition of leukotriene biosynthesis was determined in vivo with the rat peritoneal anaphylaxis model administered perorally at 100 mg/kg; not significant; format: functional, organism-based; design: dose 100 mg/kg
Method in brief: (§1)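 Fasted male Sprague-Dawley rats sensitized ip with rabbit anti-BSA in PBS pH 7.1, then challenged ip 3 h later with BSA (4 mg) in PBS containing 30 mM L-cysteine. Compound in 0.2% methylcellulose given by gavage 1 h before challenge; 6–8 rats per group. Peritoneal fluid collected 15 min after challenge, LTC4 measured by RIA. % inhibition vs control mean, ± SEM; significance at […].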

[2] = biological target: T1, Polyunsaturated fatty acid 5-lipoxygenase (Rattus norvegicus, UniProt P12527); experiment: In vitro inhibitory activity against 5-lipoxygenase in rat RBL-1 cells; format: cell-based
T1 sequence (P12527 whole entry): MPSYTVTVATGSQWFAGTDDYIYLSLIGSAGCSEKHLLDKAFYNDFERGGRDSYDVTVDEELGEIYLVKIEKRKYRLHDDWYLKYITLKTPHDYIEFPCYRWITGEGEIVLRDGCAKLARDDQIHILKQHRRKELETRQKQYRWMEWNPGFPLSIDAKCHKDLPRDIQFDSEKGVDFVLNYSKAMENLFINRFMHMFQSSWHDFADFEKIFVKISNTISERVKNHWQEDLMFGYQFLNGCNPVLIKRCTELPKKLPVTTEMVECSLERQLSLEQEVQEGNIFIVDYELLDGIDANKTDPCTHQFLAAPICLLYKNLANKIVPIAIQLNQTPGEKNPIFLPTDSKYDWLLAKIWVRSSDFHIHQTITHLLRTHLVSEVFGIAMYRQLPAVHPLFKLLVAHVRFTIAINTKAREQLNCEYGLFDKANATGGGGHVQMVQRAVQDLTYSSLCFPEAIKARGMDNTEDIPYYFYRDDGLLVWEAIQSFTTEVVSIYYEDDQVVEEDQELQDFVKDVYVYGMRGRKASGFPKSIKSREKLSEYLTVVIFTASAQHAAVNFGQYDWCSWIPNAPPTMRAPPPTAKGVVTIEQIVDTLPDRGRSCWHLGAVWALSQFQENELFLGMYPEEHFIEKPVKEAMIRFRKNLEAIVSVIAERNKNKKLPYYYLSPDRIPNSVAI
Method in brief: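 RBL-1 cell homogenate, 20000g supernatant (from 6 × 10^4 cells) in 200-μL incubations with 2% DMSO vehicle and varied inhibitor concentrations. Reaction started with radiolabeled arachidonic acid, stopped by acidification and ether extraction. Products separated from substrate by TLC and counted by scintillation. Triplicate incubations, compared against mean of vehicle controls (n = 8). IC50 with 95% confidence limits from linear regression of % inhibition vs log concentration.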

[3] = system: Rattus norvegicus; experiment: Plasma concentration was evaluated for corresponding hydroxamic acid metabolite at 100 mg/kg dose peroral administration in rats after 60 min; format: functional, organism-based; design: dose 100 mg/kg
Method in brief: (§2)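 Rats dosed by oral gavage, 100 mg/kg suspended in 0.2% methylcellulose (4 mL/kg). Blood taken from lateral tail vein, plasma separated. Proteins precipitated with 2 volumes methanol before reversed-phase HPLC, or plasma acidified and ether-extracted for normal-phase HPLC. Parent hydroxamate and carboxylic acid metabolite measured. Average of four determinations with range.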

[4] = system: Rattus norvegicus; experiment: Inhibition of leukotriene biosynthesis was determined in vivo with the rat peritoneal anaphylaxis model administered perorally at 100 mg/kg; format: functional; conditions: route oral; method in brief: as §1
[5] = system: Rattus norvegicus; experiment: Plasma concentration was evaluated for corresponding carboxylic acid metabolite at 100 mg/kg dose peroral administration in rats after 20 min; format: functional, organism-based; design: dose 100 mg/kg; method in brief: as §2
[6] = system: Rattus norvegicus; experiment: Plasma concentration was evaluated for corresponding carboxylic acid metabolite at 100 mg/kg dose peroral administration in rats after 60 min; format: functional, organism-based; design: dose 100 mg/kg; method in brief: as §2
[7] = system: Rattus norvegicus; experiment: Plasma concentration was evaluated for corresponding hydroxamic acid metabolite at 100 mg/kg dose peroral administration in rats after 20 min; format: functional, organism-based; design: dose 100 mg/kg; method in brief: as §2
[8] = system: Rattus norvegicus; experiment: Inhibition of leukotriene biosynthesis was determined in vivo with the rat peritoneal anaphylaxis model administered perorally at 100 mg/kg *p > 0.05; format: functional; conditions: route oral; method in brief: as §1

Question: With Cc1cc(C)c(-c2ccc(C(=O)NO)cc2)c(C)c1 as the compound, how does the inhibition [1] read?
Answer: inactive

Question: Which results are given for CC(C)Oc1ccc(C(C)C(=O)N(C)O)cc1 (stereo not drawn)?
Answer: IC50 [2]: 3700 nM; Concentration [3]: 38 µM; inhibition in vivo at 100 mg/kg [4]: 67%

Question: Which Concentration [5] does the source give for CC(C)Cc1ccc(C(C)(C)C(=O)N(C)O)cc1 here?
Answer: 9.3 µM

Question: What about the Concentration [6] of the same compound?
Answer: < 1 µM

Question: What about the Concentration [7] of the same compound?
Answer: 5.8 µM

Question: What about the Concentration [3] of the same compound?
Answer: < 1 µM

Question: For CC(C)Cc1ccc(C(C)C(=O)NO)cc1 (stereo not drawn) [IBUPROXAM], which IC50 [2] is on record?
Answer: 4840 nM

Question: What about the Concentration [5] of the same compound?
Answer: 114 µM

Question: And the Concentration [6]?
Answer: 146 µM

Question: And the Concentration [7]?
Answer: 49 µM

Question: What about the Concentration [3] of the same compound?
Answer: 27 µM

Question: And the inhibition [1]?
Answer: inactive

Question: What does the source list for CC(C)Cc1ccc(C(C)C(=O)N(O)C(C)C)cc1 (stereo not drawn)?
Answer: Concentration [5]: < 4 µM; Concentration [6]: < 4 µM; Concentration [7]: < 4 µM; Concentration [3]: < 4 µM

Question: With CC(C)Cc1ccc(CC(=O)N(C)O)cc1 as the compound, how does the Concentration [5] read?
Answer: 162 µM

Question: And the Concentration [6]?
Answer: 138 µM

Question: What about the Concentration [7] of the same compound?
Answer: 46 µM

Question: And the Concentration [3]?
Answer: 12 µM

Question: For CN(O)C(=O)c1ccc2ccccc2c1, which inhibition [1] is on record?
Answer: inactive

Question: How did the Concentration [5] turn out when CC(C)Cc1ccc(C(=O)N(C)O)cc1 was run?
Answer: 432 µM

Question: What about the Concentration [6] of the same compound?
Answer: 404 µM

Question: What about the Concentration [7] of the same compound?
Answer: < 5 µM

Question: What about the Concentration [3] of the same compound?
Answer: < 5 µM

Question: For CC(C(=O)N(C)O)c1ccc(OCc2ccccc2)cc1 (stereo not drawn), which IC50 [2] is on record?
Answer: 280 nM

Question: What about the Concentration [5] of the same compound?
Answer: 16 µM

Question: And the Concentration [6]?
Answer: 51 µM

Question: And the Concentration [7]?
Answer: 8.4 µM

Question: And the Concentration [3]?
Answer: 7.9 µM

Question: What about the inhibition in vivo at 100 mg/kg [4] of the same compound?
Answer: 62%

Question: Which IC50 [2] does the source give for Cc1cc(C)c(-c2ccc(C(=O)N(C)O)cc2)c(C)c1 here?
Answer: 60 nM

Question: What about the inhibition in vivo at 100 mg/kg [4] of the same compound?
Answer: 41%

Question: With COc1ccc2cc(C(C)C(=O)N(C)O)ccc2c1 (stereo not drawn) as the compound, how does the IC50 [2] read?
Answer: 410 nM

Question: What about the Concentration [5] of the same compound?
Answer: 3 µM

Question: What about the Concentration [6] of the same compound?
Answer: 4 µM

Question: What about the Concentration [7] of the same compound?
Answer: 1.7 µM

Question: And the Concentration [3]?
Answer: 1.3 µM

Question: And the inhibition in vivo at 100 mg/kg [4]?
Answer: 52%

Question: With CCCCOc1ccc(C(C)C(=O)N(C)O)cc1 (stereo not drawn) as the compound, how does the IC50 [2] read?
Answer: 730 nM

Question: And the Concentration [5]?
Answer: 40 µM

Question: What about the Concentration [6] of the same compound?
Answer: 50 µM

Question: What about the Concentration [7] of the same compound?
Answer: 38 µM

Question: What about the Concentration [3] of the same compound?
Answer: 13 µM

Question: And the inhibition in vivo at 100 mg/kg [4]?
Answer: 62%

Question: CC(C)Cc1ccc(C(C)C(=O)N(C)O)cc1 (stereo not drawn) was tested. Which IC50 [2] did it give?
Answer: 980 nM

Question: What about the Concentration [5] of the same compound?
Answer: 41 µM

Question: And the Concentration [6]?
Answer: 36 µM

Question: What about the Concentration [7] of the same compound?
Answer: 32 µM

Question: And the Concentration [3]?
Answer: 14 µM

Question: And the inhibition in vivo at 100 mg/kg [4]?
Answer: 65%

Question: For CC(C)Cc1ccc(/C=C/C(=O)N(C)O)cc1, which Concentration [5] is on record?
Answer: 1.9 µM

Question: And the Concentration [6]?
Answer: 4.5 µM

Question: And the Concentration [7]?
Answer: < 4 µM

Question: And the Concentration [3]?
Answer: < 4 µM

Question: For CC(C)Cc1ccc(CCC(=O)N(C)O)cc1, which Concentration [5] is on record?
Answer: 349 µM

Question: What about the Concentration [6] of the same compound?
Answer: 80 µM

Question: What about the Concentration [7] of the same compound?
Answer: < 10 µM

Question: And the Concentration [3]?
Answer: < 10 µM

Question: Which inhibition in vivo at 100 mg/kg [8] does the source give for CN(O)C(=O)/C=C/c1ccc2ccccc2c1 here?
Answer: 66%

Question: Which results are given for CC(C)Cc1ccc(C(C(=O)N(C)O)C(C)C)cc1 (stereo not drawn)?
Answer: Concentration [5]: 3.7 µM; Concentration [6]: 7.5 µM; Concentration [7]: 5 µM; Concentration [3]: 7.9 µM

Question: What does the source list for Cc1cc(C)c(-c2ccc(/C=C/C(=O)N(C)O)cc2)c(C)c1?
Answer: IC50 [2]: 22 nM; inhibition [1]: inactive
